Activity calls are given as the source filed them. No cut-off for these calls is given here.
How the values were obtained:
[1] = molecular target: T1, Protein kinase C (PKC) (Homo sapiens) (UniProt O94806+P41743+P17252+P05129+Q05655+P05771+Q05513+Q02156+P24723+Q15139+Q04759); assay: Inhibition of PKC activation in human U87MG cells assessed as inhibition of translocation to plasma membrane at 2 uM after 24 hrs by Western blot/densitometric analysis; type: cell-based; settings: U-87MG ATCC
Method in brief: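 U87MG cells (4 × 10^5) cultured in DMEM high glucose/10% FBS, treated 24 h at 37 °C; controls received 0.005% ethanol. Means ± S.D. of three experiments, Student's t-test.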

[2] = molecular target: T1, Protein kinase C (PKC) (Homo sapiens); assay: Inhibition of PKC activation in PMA-treated human fibroblasts assessed as inhibition of translocation to plasma membrane at 0.2 uM pretreated for 1 hr followed by 15 mins challenged with PMA by Western blot/densitometric analysis
Method in brief: (§1)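 Primary human dermal fibroblasts in 10% FBS DMEM, pretreated 1 h at 37 °C with compound (ethanol vehicle, 0.2–2 range), then 100 nM PMA for 15 min. Controls received 0.005% ethanol ± PMA. 10 µg membrane protein on 10% SDS-PAGE/PVDF, probed with anti-PKC; densitometry. IC50 derived from the inhibition curve.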

[3] = molecular target: T1, Protein kinase C (PKC) (Homo sapiens); assay: Inhibition of PKC activation in PMA-treated human fibroblasts assessed as inhibition of translocation to plasma membrane at 2 uM pretreated for 1 hr followed by 15 mins challenged with PMA by Western blot/densitometric analysis; method in brief: as §1
[4] = Antitumor activity against human U87MG cells assessed as reduction in [3H]thymidine incorporation at 2 uM after 24 hrs by beta counting; type: functional, U-87MG ATCC; set-up: scale not given: the % may be the effect or the level left
Method in brief: (§2)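 [3H]thymidine incorporation in U87MG cells: 4 × 10^4 cells plated, treated 24 h or 48 h; […] [3H]thymidine added for final 4 h at 37 °C; radioactivity counted in trichloroacetic acid-insoluble material by β-counter. Means ± S.D. of four experiments.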

[5] = molecular target: Protein kinase C (PKC); assay: Inhibition of PKC activation in PMA-treated human fibroblasts assessed as inhibition of translocation to plasma membrane cells pretreated for 1 hr followed by 15 mins challenged with PMA by Western blot/densitometric analysis; method in brief: as §1
[6] = system: U-87 MG; assay: Inhibition of human U87MG cell migration assessed as reduction in wound size at 2 uM pretreated for 48 hrs measured after 30 hrs of scratching by scratch migration assay relative to control; type: functional, U-87MG ATCC
Method in brief: (§3)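 U87MG cells (8 × 10^4) pretreated 48 h in 10% FBS DMEM, ethanol-only controls. Wound width photographed under phase contrast at 0, 6, 24 and 30 h post-scratch.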

[7] = molecular target: T1, Protein kinase C (PKC) (Homo sapiens); assay: Inhibition of PKC activation in PMA-treated human fibroblasts assessed as decrease in Raf phosphorylation at 2 uM pretreated for 1 hr followed by 15 mins challenged with PMA by Western blot/densitometric analysis
Method in brief: (§4)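 Primary human dermal fibroblasts, 5 × 10^5 cells seeded in DMEM/10% FBS; after 24 h, compound (ethanol vehicle) in 10% FBS DMEM for 1 h at 37 °C, then 100 nM PMA for 15 min. Controls received 0.005% ethanol ± PMA. Cells sonicated; 25 µg total lysate run on 10% SDS-PAGE, blotted to PVDF and probed with phospho-specific antibodies; densitometry.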

[8] = molecular target: T1, Protein kinase C (PKC) (Homo sapiens); assay: Inhibition of PKC activation in PMA-treated human fibroblasts assessed as decrease in FAK phosphorylation at 2 uM pretreated for 1 hr followed by 15 mins challenged with PMA by Western blot/densitometric analysis; method in brief: as §4
[9] = molecular target: T1, Protein kinase C (PKC) (Homo sapiens); assay: Inhibition of PKC activation in PMA-treated human fibroblasts assessed as decrease in MEK phosphorylation at 2 uM pretreated for 1 hr followed by 15 mins challenged with PMA by Western blot/densitometric analysis; method in brief: as §4
[10] = Suppression of PKC delta mRNA expression in PMA-treated human fibroblasts at 2 uM pretreated for 1 hr followed by 15 mins challenged with PMA by RT-PCR analysis; type: functional, cell-based; settings: Fibroblast
Method in brief: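 Fibroblasts pretreated 1 h, then 100 nM PMA for 15 min. RNA taken for real-time PCR of PKCα and PKCδ with SYBR Green and 0.2 µM primers. Cycling: 95 °C for 3 min, then 40 cycles of 95 °C 10 s / 58 °C 30 s; specificity checked by melting curve. Means ± S.D. of four experiments, Student's t-test.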

[11] = molecular target: T1, Protein kinase C (PKC) (Homo sapiens); assay: Inhibition of PKC activation in PMA-treated human fibroblasts assessed as decrease in ERK1/2 phosphorylation at 2 uM pretreated for 1 hr followed by 15 mins challenged with PMA by Western blot/densitometric analysis; method in brief: as §4
[12] = system: U-87 MG; assay: Inhibition of human U87MG cell migration at 2 uM pretreated for 48 hrs measured after 6 to 30 hrs of scratching by scratch migration assay relative to control; type: functional, cell-based; settings: U-87MG ATCC; method in brief: as §3
[13] = Antitumor activity against human U87MG cells assessed as reduction in [3H]thymidine incorporation at 2 uM after 48 hrs by beta counting; type: functional, U-87MG ATCC; set-up: scale not given: the % may be the effect or the level left; method in brief: as §2

SMILES: CCCCCCCCCC(=O)OC[C@H]1O[C@@H](OC(CO)CO)[C@H](O)[C@@H](O)[C@H]1O
- inhibition [1]: inactive

SMILES: CCCCCC(=O)OC[C@H]1O[C@@H](OC(CO)CO)[C@H](O)[C@@H](O)[C@H]1O
- inhibition [2]: 35%
- inhibition [3]: 64%

SMILES: CC(C)CC(=O)OC[C@H]1O[C@@H](OC(CO)CO)[C@H](O)[C@@H](O)[C@H]1O
- Activity [4]: 25%
- IC50 [5]: 480 nM
- inhibition [2]: 23%
- inhibition at 2 µM [6]: 16%
- inhibition [7]: Active
- inhibition [8]: Active
- inhibition [3]: 99%
- inhibition [9]: Active
- Activity [10]: Active
- inhibition [11]: Active
- inhibition [12]: Active
- Activity [13]: 30%
- inhibition [1]: 58%

SMILES: OCC(CO)O[C@@H]1O[C@H](CO)[C@H](O)[C@H](O)[C@H]1O
- inhibition [2]: 27%
- inhibition [3]: 50%

SMILES: O=C(CC1CCCCC1)OC[C@H]1O[C@@H](OC(CO)CO)[C@H](O)[C@@H](O)[C@H]1O
- inhibition [2]: 38%
- inhibition [3]: 52%

From ChEMBL document CHEMBL1770116, “Glycoglycerolipid analogues inhibit PKC translocation to the plasma membrane and downstream signaling pathways in PMA-treated fibroblasts and human glioblastoma cells, U87MG” (Eur J Med Chem, 2011)
